Assay [1] concerns the target T1, Melanocortin receptor 4 (Homo sapiens, UniProt P32245). Briefly: Stimulation of cAMP levels in the HEK293 cell line at 10 uM. It counts as functional, cell-based. In a few lines: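 Agonism was measured as cAMP levels in HEK293 cells stably expressing human MC4R. The test ligand was applied at 10 μM, and the response was expressed relative to the response to α-MSH.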
Background: cAMP levels reflect the balance of adenylyl cyclase and phosphodiesterase activity.

In assay [2] the target is T1, Melanocortin receptor 4. The experiment in a line: Inhibition of [125I]NDP-MSH (radioligand) binding to the hMC4R stably expressed in HEK293 cells. It counts as cell-based. In a few lines: (§1)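 Competition binding was run on HEK293 cells stably transfected with human MC1R, MC3R, MC4R or MC5R, each receptor in its own line. The radioligand was [125I]-NDP-MSH. For the MC4R values, data are the average of two to three independent measurements.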

For assay [3], the target named is T2, Melanocortin receptor 3 (Homo sapiens, UniProt P41968). The experiment in a line: Inhibition of [125I]-NDP-MSH (radioligand) binding to the human MC3R stably expressed in HEK293 cells. It counts as cell-based. The procedure, abridged:
as §1

The target of assay [4] is Melanocortin receptor 5 (Homo sapiens, UniProt P33032). Briefly: Inhibition of [125I]NDP-MSH (radioligand) binding to the human MC5R stably expressed in HEK293 cells. It counts as cell-based. In a few lines: as §1
Assay [5] has as its target T1, Melanocortin receptor 4. Briefly: Inhibition of [125I]-AgRP(83132) (radioligand) binding to the hMC4R stably expressed in HEK293 cells;. It counts as cell-based. The procedure, abridged:
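Competition binding was run on HEK293 cells stably transfected with human MC4R. The radioligand was [125I]-AgRP(83–132).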

Assay [6] has as its system HEK293. The experiment in a line: Dose-dependent inhibition of cAMP production stimulated by 10 nM a-MSH in HEK293 cells;. It counts as functional, cell-based, Homo sapiens. In a few lines:
(§2)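 Functional antagonism was measured as inhibition of cAMP production in HEK293 cells stably expressing human MC4R. Cells were stimulated with 10 nM α-MSH, and the test ligand was applied over a range of concentrations.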

Assay [7] concerns the target Melanocyte-stimulating hormone receptor (Homo sapiens, UniProt Q01726). Briefly: Inhibition of [125I]NDP-MSH (radioligand) binding to human MC1R at 10 um concentration stably expressed in HEK293 cells. It counts as cell-based. Conditions: hek293. In a few lines:
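Competition binding was run on HEK293 cells stably expressing human MC1R, with [125I]-NDP-MSH as the radioligand. The value is percent inhibition of binding with the test ligand at 10 µM.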

For assay [8], the system named is HEK293. The experiment in a line: Dose-dependent inhibition of cAMP production stimulated by 10 nM a-MSH in HEK293 cells. It counts as functional, cell-based. Conditions: Homo sapiens. In a few lines:
as §2

Assay [9] has as its target T2, Melanocortin receptor 3. Briefly: Inhibition of [125I]NDP-MSH (radioligand) binding to the human MC3R stably expressed in HEK293 cells. It counts as cell-based. In a few lines:
as §1

T1 sequence (P32245 whole entry): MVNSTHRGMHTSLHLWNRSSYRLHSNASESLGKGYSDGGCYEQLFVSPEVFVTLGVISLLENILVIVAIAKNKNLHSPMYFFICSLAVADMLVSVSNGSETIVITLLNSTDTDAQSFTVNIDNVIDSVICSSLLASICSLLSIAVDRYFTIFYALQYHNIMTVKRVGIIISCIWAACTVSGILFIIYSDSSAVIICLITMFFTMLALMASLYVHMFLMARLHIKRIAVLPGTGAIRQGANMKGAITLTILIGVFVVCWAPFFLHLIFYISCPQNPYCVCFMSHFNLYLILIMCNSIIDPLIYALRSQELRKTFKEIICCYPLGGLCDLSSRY
Chain of Melanocortin receptor 5 (P33032 whole entry): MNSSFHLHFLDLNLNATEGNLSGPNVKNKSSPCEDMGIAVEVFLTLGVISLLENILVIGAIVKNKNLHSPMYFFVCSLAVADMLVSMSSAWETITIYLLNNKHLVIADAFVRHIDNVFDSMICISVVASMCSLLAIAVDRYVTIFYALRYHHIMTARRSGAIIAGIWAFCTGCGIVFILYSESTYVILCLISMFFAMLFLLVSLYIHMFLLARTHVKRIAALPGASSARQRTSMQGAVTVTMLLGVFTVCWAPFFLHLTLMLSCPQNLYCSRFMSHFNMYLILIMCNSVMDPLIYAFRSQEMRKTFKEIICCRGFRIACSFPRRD
T2 sequence (P41968 whole entry): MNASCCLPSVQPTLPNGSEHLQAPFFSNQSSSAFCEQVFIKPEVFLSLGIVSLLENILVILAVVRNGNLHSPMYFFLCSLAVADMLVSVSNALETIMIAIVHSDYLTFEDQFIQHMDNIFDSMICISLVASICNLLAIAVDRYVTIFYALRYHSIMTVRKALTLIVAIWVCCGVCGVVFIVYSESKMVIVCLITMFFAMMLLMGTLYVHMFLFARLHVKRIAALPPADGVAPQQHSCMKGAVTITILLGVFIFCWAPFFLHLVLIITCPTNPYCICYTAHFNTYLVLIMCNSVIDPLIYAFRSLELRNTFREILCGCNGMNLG
Chain of Melanocyte-stimulating hormone receptor (Q01726 whole entry): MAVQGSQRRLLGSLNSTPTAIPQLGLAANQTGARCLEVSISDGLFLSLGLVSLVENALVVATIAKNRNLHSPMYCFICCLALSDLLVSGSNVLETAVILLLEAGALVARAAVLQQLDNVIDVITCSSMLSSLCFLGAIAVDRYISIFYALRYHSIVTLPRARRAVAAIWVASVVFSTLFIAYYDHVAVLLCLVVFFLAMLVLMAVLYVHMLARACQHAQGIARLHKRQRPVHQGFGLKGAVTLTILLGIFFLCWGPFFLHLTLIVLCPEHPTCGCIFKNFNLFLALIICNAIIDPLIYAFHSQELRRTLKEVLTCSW

In [1], `NCCC(=O)N[C@H](Cc1ccc(Cl)cc1Cl)C(=O)N1CCN(C2(CNC(=O)Cc3ccccc3)CCCCC2)CC1` had a Stimulation of 1.6%. Further, the Ki is 8.8 nM in [2], 710 nM in assay [3], 920 nM in assay [4] and 6.4 nM in assay [5]. Half-maximal inhibition in [6] (IC50) was put at 260 nM. This compound returned an Inhibition in assay [7] of 47%.

In turn, `NCCC(=O)N[C@H](Cc1ccc(Cl)cc1Cl)C(=O)N1CCN(C2(CNCCc3ccccc3)CCCCC2)CC1` returned a Stimulation in assay [1] of 0.4%. Further, the Ki in assay [2] came to 11 nM; in [3] it was 3200 nM; in assay [4], 1200 nM. In assay [8], this compound showed an IC50 of 430 nM. Besides, the Inhibition in assay [7] is 44%.

Take `NCCC(=O)N[C@H](Cc1ccc(Cl)cc1Cl)C(=O)N1CCN(C2(CNCc3cccs3)CCCCC2)CC1`: the Stimulation in assay [1] was 8.1%. For the same compound, the figures for the Ki in assay [2], in assay [4] and in [9] were 12 nM, 1900 nM and 2400 nM, respectively.

The term Ki denotes the equilibrium dissociation constant of an inhibitor or competing ligand from its target. Higher therefore signals weaker binding. A word on the IC50: it is the concentration that gives 50% inhibition. A high value points to weaker potency. By Inhibition is commonly meant the drop in the measured response relative to a control, in per cent. Higher therefore signals a response far below the control.

The values above are taken from ChEMBL document CHEMBL1139579, “Structure-activity relationship of a series of cyclohexylpiperidines bearing an amide side chain as antagonists of the human melanocortin-4 receptor” (Bioorg Med Chem Lett, 2005).
